Data on one compound can be found in ChEMBL document CHEMBL4229344 (Eur J Med Chem, 2018).

Series [1] addresses Serine/threonine-protein kinase BRSK2 (Homo sapiens) (UniProt Q8IWQ3). Put plainly: Binding affinity to wild-type human full length BRSK2 (M1 to L674 residues) expressed in bacterial expression system assessed as residual binding level at 1 uM by Kinomescan method relative to control. The procedure, abridged: (§1)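 Single-concentration (1 μM) competition-binding screen run by KINOMEscan against a panel of 468 purified kinases and mutants. The read-out is the relative binding activity of the test compound to each kinase.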

Series [2] addresses Phosphatidylinositol 4-phosphate 5-kinase type-1 gamma (Homo sapiens) (UniProt O60331). The series is described as follows: Binding affinity to wild-type human partial length PIP5K1C (M1 to T668 residues) expressed in mammalian expression system assessed as residual binding level at 1 uM by Kinomescan method relative to control. The procedure, abridged:
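KINOMEscan competition binding against a panel of 468 purified kinases/mutants, compound tested at 1 μM; readout is relative binding activity versus control.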

The target of series [3] is Inhibitor of nuclear factor kappa-B kinase subunit alpha (Homo sapiens) (UniProt O15111). Put plainly: Binding affinity to wild-type human full length IKK-alpha (M1 to E745 residues) expressed in mammalian expression system assessed as residual binding level at 1 uM by Kinomescan method relative to control. The procedure, abridged:
as §1

Series [4] concerns the target Citron Rho-interacting kinase (Homo sapiens) (UniProt O14578). Put plainly: Binding affinity to wild-type human partial length CIT (M68 to E432 residues) expressed in bacterial expression system assessed as residual binding level at 1 uM by Kinomescan method relative to control. The procedure, abridged: (§2)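 Kinome-wide competition binding screen against a panel of 468 purified kinases/mutants, with the test compound at a single concentration of 1 μM. Read-out is the relative binding activity of each kinase in the presence of compound.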

Series [5] addresses Serine/threonine-protein kinase DCLK1 (Homo sapiens) (UniProt O15075). Put plainly: Binding affinity to wild-type human partial length DCAMKL1 (L270 to A662 residues) expressed in mammalian expression system assessed as residual binding level at 1 uM by Kinomescan method relative to control. The essentials:
as §2

In series [6] the target is Phosphatidylinositol 4,5-bisphosphate 3-kinase catalytic subunit delta isoform (Homo sapiens) (UniProt O00329). Put plainly: Binding affinity to wild-type human partial length PIK3CD (R108 to Q1044 residues) expressed in mammalian expression system assessed as residual binding level at 1 uM by Kinomescan method relative to control.
Series [7] relates to Platelet-derived growth factor receptor alpha (Homo sapiens), P16234 [T674I]. Put plainly: Inhibition of TEL-fused PDGFRalpha T674I mutant (unknown origin) expressed in mouse BA/F3 cells assessed as growth inhibition after 72 hrs by CellTiter-Glo or CCK-8 assay. The class given is cell-based.
The target in series [8] is Protein-tyrosine kinase 2-beta (Homo sapiens) (UniProt Q14289). The series is described as follows: Binding affinity to wild-type human full length PYK2 (M1 to E967 residues) expressed in bacterial expression system assessed as residual binding level at 1 uM by Kinomescan method relative to control. The essentials: (§3)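 Single-concentration KINOMEscan (DiscoverX) binding screen at 1 μM against a panel of 468 purified kinases and mutants. The read-out is binding relative to control.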

Series [9] relates to Epidermal growth factor receptor (Homo sapiens), P00533 [L858R,T790M]. The series is described as follows: Binding affinity to human partial length EGFR L858R/T790M double mutant (R669 to V1011 residues) expressed in mammalian expression system assessed as residual binding level at 1 uM by Kinomescan method relative to control. The essentials: (§4)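 Kinome-wide single-concentration binding screen (KINOMEscan) at 1 μM against a panel of 468 purified kinases and mutants. Read-out is relative binding of each kinase compared with control. Selectivity across the panel was summarised as an S(10) score.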

The target of series [10] is Transient receptor potential cation channel subfamily M member 6 (Homo sapiens) (UniProt Q9BX84). Put plainly: Binding affinity to wild-type human partial length TRPM6 (Q1723 to I1998 residues) expressed in mammalian expression system assessed as residual binding level at 1 uM by Kinomescan method relative to control.
Series [11] addresses Mitogen-activated protein kinase 7 (Homo sapiens) (UniProt Q13164). The series is described as follows: Binding affinity to wild-type human partial length ERK5 (M1 to A409 residues) expressed in bacterial expression system assessed as residual binding level at 1 uM by Kinomescan method relative to control. The procedure, abridged: as §2
Series [12] in a line: Cmax in Sprague-Dawley rat at 10 mg/kg, po. The format is ADME, organism-based. More on the design: dose 10 mg/kg, route oral. Particulars: in vivo. The essentials:
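Male Sprague-Dawley rats, 6–8 weeks old and fasted overnight, dosed IV at 1 mg/kg or PO at 10 mg/kg. Formulation was 5% DMSO/40% PEG400/55% saline (1 mg/mL). Jugular blood collected on heparin from 1 min to 8 h (IV) or 5 min to 24 h (PO). Plasma separated by centrifugation at 2–8 °C and stored at −80 °C.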

In series [13] the test system is Phosphatidylinositol 4,5-bisphosphate 3-kinase catalytic subunit alpha isoform (Homo sapiens), P42336 [M1043I]. The series is described as follows: Binding affinity to human partial length PIK3CA M1043I mutant (R108 to N1068 residues) expressed in mammalian expression system assessed as residual binding level at 1 uM by Kinomescan method relative to control. The essentials:
as §4

For series [14], the target named is Dual specificity testis-specific protein kinase 1 (Homo sapiens) (UniProt Q15569). The series is described as follows: Binding affinity to wild-type human full length TESK1 (R37 to S626 residues) expressed in bacterial expression system assessed as residual binding level at 1 uM by Kinomescan method relative to control. The procedure, abridged:
as §3

The target in series [15] is Cyclin-dependent kinase 11A (Homo sapiens) (UniProt Q9UQ88). Put plainly: Binding affinity to wild-type human partial length CDC2L2 (D391 to K730 residues) expressed in bacterial expression system assessed as residual binding level at 1 uM by Kinomescan method relative to control.
For series [16], the target named is Non-receptor tyrosine-protein kinase TYK2 (Homo sapiens) (UniProt P29597). The series is described as follows: Binding affinity to wild-type human partial length TYK2 JH1 catalytic domain (V877 to C1187 residues) expressed in mammalian expression system assessed as residual binding level at 1 uM by Kinomescan method relative to control.
Series [17] has as its target Dual specificity mitogen-activated protein kinase kinase 1 (Homo sapiens) (UniProt Q02750). Put plainly: Binding affinity to wild-type human full length MEK1 (M1 to V393 residues) expressed in mammalian expression system assessed as residual binding level at 1 uM by Kinomescan method relative to control. The essentials:
as §3

Series [18] has as its target Serine/threonine-protein kinase LATS1 (Homo sapiens) (UniProt O95835). Put plainly: Binding affinity to wild-type human partial length LATS1 (Q678 to V1130 residues) expressed in bacterial expression system assessed as residual binding level at 1 uM by Kinomescan method relative to control.
Series [19] deals with Serine/threonine-protein kinase PknB (Mycobacterium tuberculosis) (UniProt P9WI81). Put plainly: Binding affinity to wild-type Mycobacterium tuberculosis H37Rv ATCC 25618 partial length PKNB (M1 to G279 residues) expressed in mammalian expression system assessed as residual binding level at 1 uM by Kinomescan method relative to control. The essentials:
as §1

Molecules are shown by their SMILES.

Cyclin-dependent kinase 11A (Homo sapiens), sequence (Q9UQ88 whole entry, the tested form may be a part): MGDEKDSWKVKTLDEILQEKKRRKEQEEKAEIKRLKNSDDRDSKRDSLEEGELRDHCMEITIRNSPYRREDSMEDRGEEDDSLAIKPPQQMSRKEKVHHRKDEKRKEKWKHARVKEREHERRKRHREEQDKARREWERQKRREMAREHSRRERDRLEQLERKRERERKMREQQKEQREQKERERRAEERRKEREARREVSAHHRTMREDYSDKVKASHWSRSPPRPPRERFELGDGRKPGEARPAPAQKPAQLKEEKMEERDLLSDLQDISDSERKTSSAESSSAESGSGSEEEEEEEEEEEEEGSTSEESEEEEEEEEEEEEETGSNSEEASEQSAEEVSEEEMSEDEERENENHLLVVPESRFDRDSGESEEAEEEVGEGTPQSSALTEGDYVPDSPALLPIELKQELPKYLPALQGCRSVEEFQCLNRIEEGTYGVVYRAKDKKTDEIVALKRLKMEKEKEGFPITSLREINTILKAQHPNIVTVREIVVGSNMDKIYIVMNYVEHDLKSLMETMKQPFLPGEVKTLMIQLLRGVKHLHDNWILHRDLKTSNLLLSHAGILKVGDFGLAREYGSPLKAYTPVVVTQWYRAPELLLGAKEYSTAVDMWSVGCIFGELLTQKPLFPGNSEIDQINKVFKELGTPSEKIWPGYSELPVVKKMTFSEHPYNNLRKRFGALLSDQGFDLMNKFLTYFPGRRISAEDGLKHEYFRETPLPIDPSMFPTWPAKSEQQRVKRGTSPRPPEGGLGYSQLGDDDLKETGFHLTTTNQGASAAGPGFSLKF
Inhibitor of nuclear factor kappa-B kinase subunit alpha (Homo sapiens), sequence (O15111 whole entry, the tested form may be a part): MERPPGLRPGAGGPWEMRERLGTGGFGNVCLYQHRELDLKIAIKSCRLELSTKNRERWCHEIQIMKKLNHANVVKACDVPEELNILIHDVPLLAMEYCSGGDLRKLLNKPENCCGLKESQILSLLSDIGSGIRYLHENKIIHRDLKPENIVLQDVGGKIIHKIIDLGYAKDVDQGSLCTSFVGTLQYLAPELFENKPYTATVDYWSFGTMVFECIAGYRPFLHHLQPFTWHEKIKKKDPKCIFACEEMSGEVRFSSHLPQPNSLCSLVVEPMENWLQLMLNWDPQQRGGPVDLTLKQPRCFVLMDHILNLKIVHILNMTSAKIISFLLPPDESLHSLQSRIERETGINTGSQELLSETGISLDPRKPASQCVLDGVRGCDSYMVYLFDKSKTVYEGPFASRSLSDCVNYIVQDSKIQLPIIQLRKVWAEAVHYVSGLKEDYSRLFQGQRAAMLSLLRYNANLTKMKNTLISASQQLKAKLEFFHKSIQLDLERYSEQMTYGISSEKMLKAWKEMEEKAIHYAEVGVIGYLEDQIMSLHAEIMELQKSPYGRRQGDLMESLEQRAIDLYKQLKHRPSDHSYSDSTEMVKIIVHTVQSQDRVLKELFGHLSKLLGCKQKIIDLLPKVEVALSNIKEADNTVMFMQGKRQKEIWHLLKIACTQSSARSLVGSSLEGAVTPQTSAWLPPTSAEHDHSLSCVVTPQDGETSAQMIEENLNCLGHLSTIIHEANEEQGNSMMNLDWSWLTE
Protein-tyrosine kinase 2-beta (Homo sapiens), sequence (Q14289 whole entry, looked up, the tested form may be a part): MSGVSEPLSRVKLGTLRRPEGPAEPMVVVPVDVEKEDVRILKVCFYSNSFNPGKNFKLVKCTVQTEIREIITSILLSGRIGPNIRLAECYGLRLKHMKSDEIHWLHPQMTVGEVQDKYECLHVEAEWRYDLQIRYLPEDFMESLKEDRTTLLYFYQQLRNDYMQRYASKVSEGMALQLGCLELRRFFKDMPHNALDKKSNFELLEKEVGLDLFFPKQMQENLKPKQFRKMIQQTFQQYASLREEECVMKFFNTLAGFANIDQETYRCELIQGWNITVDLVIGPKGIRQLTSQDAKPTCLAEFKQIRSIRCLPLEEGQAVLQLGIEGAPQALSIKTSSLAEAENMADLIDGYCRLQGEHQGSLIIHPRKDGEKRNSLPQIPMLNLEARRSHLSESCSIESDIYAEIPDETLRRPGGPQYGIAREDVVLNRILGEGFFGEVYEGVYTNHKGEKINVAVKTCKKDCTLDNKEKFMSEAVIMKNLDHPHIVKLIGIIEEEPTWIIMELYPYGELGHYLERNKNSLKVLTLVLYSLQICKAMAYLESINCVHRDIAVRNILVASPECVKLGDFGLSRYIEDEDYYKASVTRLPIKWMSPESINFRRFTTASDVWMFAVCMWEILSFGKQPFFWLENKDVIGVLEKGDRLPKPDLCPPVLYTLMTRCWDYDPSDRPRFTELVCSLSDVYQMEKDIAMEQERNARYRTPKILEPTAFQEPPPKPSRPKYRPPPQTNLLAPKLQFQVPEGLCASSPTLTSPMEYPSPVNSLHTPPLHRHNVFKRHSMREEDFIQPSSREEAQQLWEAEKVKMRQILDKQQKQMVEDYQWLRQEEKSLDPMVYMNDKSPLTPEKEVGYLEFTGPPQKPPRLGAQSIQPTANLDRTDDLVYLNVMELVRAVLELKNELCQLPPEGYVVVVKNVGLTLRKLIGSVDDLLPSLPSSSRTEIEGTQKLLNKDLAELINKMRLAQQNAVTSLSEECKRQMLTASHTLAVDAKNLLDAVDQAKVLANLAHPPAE
Serine/threonine-protein kinase LATS1 (Homo sapiens), sequence (O95835 whole entry, the tested form may be a part): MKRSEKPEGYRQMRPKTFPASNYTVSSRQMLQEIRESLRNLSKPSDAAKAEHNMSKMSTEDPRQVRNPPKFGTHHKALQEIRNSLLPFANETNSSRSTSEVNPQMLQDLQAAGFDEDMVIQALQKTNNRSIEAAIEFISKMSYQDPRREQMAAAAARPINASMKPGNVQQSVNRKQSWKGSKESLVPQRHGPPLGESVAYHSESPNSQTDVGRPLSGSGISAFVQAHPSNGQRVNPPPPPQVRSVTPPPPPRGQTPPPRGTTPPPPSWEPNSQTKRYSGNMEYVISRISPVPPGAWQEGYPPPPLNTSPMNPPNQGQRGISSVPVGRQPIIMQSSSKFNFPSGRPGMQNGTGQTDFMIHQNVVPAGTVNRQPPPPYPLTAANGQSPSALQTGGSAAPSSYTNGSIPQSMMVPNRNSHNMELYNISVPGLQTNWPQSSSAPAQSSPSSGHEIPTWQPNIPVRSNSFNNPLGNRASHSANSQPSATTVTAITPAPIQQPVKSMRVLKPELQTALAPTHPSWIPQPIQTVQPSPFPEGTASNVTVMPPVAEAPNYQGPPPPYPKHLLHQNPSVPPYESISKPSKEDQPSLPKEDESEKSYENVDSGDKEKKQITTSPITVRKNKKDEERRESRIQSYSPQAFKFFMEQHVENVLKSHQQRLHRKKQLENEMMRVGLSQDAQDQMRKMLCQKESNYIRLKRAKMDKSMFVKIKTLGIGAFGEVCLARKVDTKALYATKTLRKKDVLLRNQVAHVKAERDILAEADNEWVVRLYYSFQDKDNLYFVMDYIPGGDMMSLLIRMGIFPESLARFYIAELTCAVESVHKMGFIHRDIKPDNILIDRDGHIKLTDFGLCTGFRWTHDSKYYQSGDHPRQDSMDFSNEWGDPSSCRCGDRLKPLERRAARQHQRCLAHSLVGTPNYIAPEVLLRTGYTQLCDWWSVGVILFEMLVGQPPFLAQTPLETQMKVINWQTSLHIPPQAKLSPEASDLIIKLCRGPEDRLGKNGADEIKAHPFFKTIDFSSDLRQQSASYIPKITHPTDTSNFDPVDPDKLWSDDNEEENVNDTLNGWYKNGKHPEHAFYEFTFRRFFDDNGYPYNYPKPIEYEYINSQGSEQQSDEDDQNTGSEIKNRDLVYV
Mitogen-activated protein kinase 7 (Homo sapiens), sequence (Q13164 2-816 limits assumed): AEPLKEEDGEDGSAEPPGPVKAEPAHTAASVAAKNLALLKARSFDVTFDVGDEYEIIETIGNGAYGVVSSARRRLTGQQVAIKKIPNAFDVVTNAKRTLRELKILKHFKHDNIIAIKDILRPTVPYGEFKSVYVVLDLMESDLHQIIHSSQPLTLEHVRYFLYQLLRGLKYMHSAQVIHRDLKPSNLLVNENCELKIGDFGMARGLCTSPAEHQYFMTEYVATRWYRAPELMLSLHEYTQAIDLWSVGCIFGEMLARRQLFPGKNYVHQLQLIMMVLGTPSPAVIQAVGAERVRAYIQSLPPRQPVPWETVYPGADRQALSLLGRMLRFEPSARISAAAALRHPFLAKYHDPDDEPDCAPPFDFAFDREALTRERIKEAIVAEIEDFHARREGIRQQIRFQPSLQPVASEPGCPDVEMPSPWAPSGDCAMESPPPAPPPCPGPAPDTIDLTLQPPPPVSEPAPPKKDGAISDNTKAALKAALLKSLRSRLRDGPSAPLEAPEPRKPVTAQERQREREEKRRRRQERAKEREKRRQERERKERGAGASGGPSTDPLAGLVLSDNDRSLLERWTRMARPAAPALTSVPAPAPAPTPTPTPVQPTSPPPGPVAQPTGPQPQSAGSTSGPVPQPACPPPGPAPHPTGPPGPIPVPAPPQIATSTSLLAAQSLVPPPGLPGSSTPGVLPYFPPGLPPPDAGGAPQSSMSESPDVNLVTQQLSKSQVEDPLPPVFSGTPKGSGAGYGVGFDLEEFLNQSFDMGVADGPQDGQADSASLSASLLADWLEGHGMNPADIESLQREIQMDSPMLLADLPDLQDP
Dual specificity mitogen-activated protein kinase kinase 1 (Homo sapiens), sequence (Q02750 whole entry, the tested form may be a part): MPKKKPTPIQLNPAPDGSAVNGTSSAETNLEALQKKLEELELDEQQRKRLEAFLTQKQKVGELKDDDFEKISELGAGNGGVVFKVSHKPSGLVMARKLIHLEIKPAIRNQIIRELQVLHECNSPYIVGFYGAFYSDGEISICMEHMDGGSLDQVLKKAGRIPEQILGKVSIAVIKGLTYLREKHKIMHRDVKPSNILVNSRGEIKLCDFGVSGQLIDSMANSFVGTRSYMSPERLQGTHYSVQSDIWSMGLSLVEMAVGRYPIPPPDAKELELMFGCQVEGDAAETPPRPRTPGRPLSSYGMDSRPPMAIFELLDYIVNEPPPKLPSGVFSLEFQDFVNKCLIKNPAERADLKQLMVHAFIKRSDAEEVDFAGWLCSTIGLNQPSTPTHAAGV

With `Cc1ccc(NC(=O)c2ccc(CN(CCN(C)C)C(=O)c3cccnc3)cc2)cc1Nc1nccc(-c2cccnc2)n1`, the Activity in series [1] was found to be 97%; in series [2], 83%; in series [3], 95%; in [4], 89%; in series [5], 78%; in series [6], 100%. The Activity stood at 99% in series [8]; 94% in [9]; 100% in series [10]; 84% in series [11]; 100% in [13]; 100% in series [14]. In addition, the Activity turned out to be 96% in [15]; 100% in series [16]; 97% in series [17]; 98% in [18]; 99% in series [19]. Besides, the GI50 in series [7] is greater than 10 µM. The same compound yielded a Cmax in [12] of 28.9 ng/mL.

By GI50 is commonly meant the concentration giving 50% growth inhibition. Broadly, the Cmax is the peak of the concentration-time curve.
